Reference: paper PMC7115421 (European Journal of Medicinal Chemistry, 2009)

Key:
[1] = system: 184B5 immortalized breast cell line; assay: SRB cytotoxicity assay, 184B5 non-cancer cells; type: cell-based, human; settings: for killing of 184B5 non-cancer cells (in words): combined with constant amount of Akt inhibitors 7–10 (0.04, 0.4, 3.5, 0.5 μM)
[2] = system: MCF7 breast cancer cell line; assay: SRB cytotoxicity assay, MCF7; type: cell-based, human
Procedure, shortened: (§1)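 Cells grown in RPMI 1640 with 10% FBS and 2 mM L-glutamine at 37 °C, 5% CO2. 5000–10,000 cells/well seeded 24 h before dosing. Seven concentrations from 2–10-fold serial dilutions; medium with matched DMSO as control. After 48 h: TCA fixation (60 min, 4 °C), 0.4% SRB, Tris solubilisation, absorbance 515–564 nm. Growth = (Ti−Tz)/(C−Tz)×100. GI50 from variable-slope sigmoidal fit; triplicates, ≥3 experiments.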

[3] = system: MDA-MB231 breast cancer cell line; assay: SRB cytotoxicity assay, MDA-MB231; type: cell-based; settings: Homo sapiens
Procedure, shortened: as §1

[4] = system: MDA-MB468 breast cancer cell line; assay: SRB cytotoxicity assay, MDA-MB468; type: cell-based; settings: Homo sapiens
Procedure, shortened: as §1

[5] = system: MDA-MB468, MDA-MB231 and MCF7 breast cancer cell lines; assay: SRB cytotoxicity assay, three breast cancer cell lines together; type: cell-based, human; settings: for sensitization of cell killing by PI3K-Akt inhibitors (in words): in combination with GI20 doses of PI3K-Akt inhibitors, three breast cancer cell lines
Procedure, shortened: (§2)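 Cells plated at 5000–10,000/well and held 24 h at 37 °C, 5% CO2; time-zero wells TCA-fixed. Test compound from DMSO stock, seven concentrations (2–10-fold dilutions), 48 h; DMSO-matched medium control. Cold TCA fixation (10% final), 60 min, 4 °C; 0.4% SRB stain; Tris base solubilisation; A515–564 nm. Growth % = (Ti−Tz)/(C−Tz)×100; GI values from variable-slope sigmoidal fit; triplicates, ≥3 independent experiments.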

[6] = system: MDA-MB468, MDA-MB231, MCF7 and 184B5; assay: SRB cytotoxicity assay, all four cell lines together; type: cell-based, human; settings: for cytotoxicity (in words) on the four cell lines: PI3K-Akt inhibitor alone; for average GI20 values on the four cell lines: average over MDA-MB468, MDA-MB231, MCF7, 184B5
Procedure, shortened: as §2

Molecule `CCN(CC)CCCC(C)Nc1ccnc2cc(Cl)ccc12` (centres unmarked) [Compound 1, Chloroquine diphosphate] has an IC50 ([1]; Homo sapiens, 184B5) of 76.1 µM, an IC50 ([2]; Homo sapiens, MCF7) of 38.4 µM and a GI50 ([2]; Homo sapiens, MCF7, 48 h) of 38.4 ± 1.2 µM. The IC50 ([3]; MDA-MB-231) was 22.5 µM, the GI50 ([3]; MDA-MB-231, 48 h) was 22.5 ± 1.44 µM and the IC50 ([4]; MDA-MB-468) was 28.6 µM. For the same molecule, the GI50 ([4]; MDA-MB-468, 48 h) was 28.6 ± 1.25 µM and the GI50 ([5]; Homo sapiens, read-out: GI50 on the cancer cell lines (range)) was 22.5 to 38.4 µM.

`CCCCNc1ccnc2cc(Cl)ccc12` [Compound 2, Butyl-(7-chloro-quinolin-4-yl)-amine] was tested, and the “killing of 184B5 non-cancer cells (in words)” value [1] was “effectively killed” and the “sensitization of cell killing by PI3K-Akt inhibitors (in words)” value [5] was “generally not effective sensitizers”.

`CCCCNc1ccnc2cc(F)ccc12` [Compound 3, Butyl-(7-fluoro-quinolin-4-yl)-amine] was tested, and the “killing of 184B5 non-cancer cells (in words)” value [1] was “effectively killed” and the “sensitization of cell killing by PI3K-Akt inhibitors (in words)” value [5] was “generally not effective sensitizers”.

For `CN(C)CCNc1ccnc2cc(Cl)ccc12` [Compound 4, N′-(7-Chloro-quinolin-4-yl)-N,N-dimethyl-ethane-1,2-diamine], the “sensitization of cell killing by PI3K-Akt inhibitors (in words)” value [5] was “substantial enhancement of cell killing”.

In the case of `CN(C)CCNc1ccnc2cc(F)ccc12` [Compound 5, N′-(7-Fluoro-quinolin-4-yl)-N,N-dimethyl-ethane-1,2-diamine], the “sensitization of cell killing by PI3K-Akt inhibitors (in words)” value [5] is reported as “substantial enhancement of cell killing”.

For `COc1ccc2c(NCCN(C)C)ccnc2c1` [Compound 6, N′-(7-Methoxy-quinolin-4-yl)-N,N-dimethyl-ethane-1,2-diamine], the “sensitization of cell killing by PI3K-Akt inhibitors (in words)” value [5] was “not very effective”.

`CC[n+]1c(C=CN(C)c2ccccc2)n(-c2ccccc2)c2ccc(-c3nc4ccccc4s3)cc21.[I-]` [Compound 7, 6-Benzothiazol-2-yl-1-ethyl-2-[2-(methyl-phenyl-amino)-vinyl]-3-phenyl-3H-benzoimidazol-1-ium Iodide] was tested, and the “cytotoxicity (in words) on the four cell lines” value [6] was “the most cytotoxic” and the “average GI20 values on the four cell lines” value [6] was 0.04 µM.

With `O=c1[nH]c2ccccc2n1C1CCN(Cc2ccc(-c3nc4cc5nc[nH]c5cc4nc3-c3ccccc3)cc2)CC1` [Compound 8, 1-{1-[4-(7-Phenyl-1H-imidazo[4,5-g]quinoxalin-6-yl)-benzyl]-piperidin-4-yl}-1,3-dihydro-benzoimidazol-2-one] the “cell killing (in words) of MCF7” value ([2]; PI3K-Akt inhibitor alone, not other cells examined) was “killed MCF7 cells effectively”.

In the case of `CCN(CC)CCCCN1c2ccccc2OC2C=CC(Cl)=CC21.Cl` (centres unmarked) [Compound 9, [4-(2-chloro-4a,10a-dihydro-phenoxazin-10-yl)-butyl]-diethyl-amine hydrochloride], the “cytotoxicity (in words) on the four cell lines” value [6] is reported as “only week cytotoxicity”.

In the case of `O=c1cc(N2CCOCC2)oc2c(-c3ccccc3)cccc12` [Compound 10, 2-Morpholin-4-yl-8-phenyl-chromen-4-one], the “average GI20 values on the four cell lines” value [6] is reported as 0.52 µM.
